Published values pooled from the literature.
Target: Cyclin-dependent kinase 15 (CDK15, Homo sapiens, UniProt Q96Q40)

| SMILES | test | conditions | remaining binding |
| --- | --- | --- | --- |
| O=C(NCCCN1CCOCC1)c1ccc(Nc2nccc(-c3cc4ccccc4s3)n2)cc1 | binding, competition with immobilised ligand | 1 µM | 87% |
| COc1cccc(CNC(=O)c2nc3scc(COCc4ccc(C(=O)O)cc4)c3c(=O)[nH]2)c1 | cell-free assay, competition with immobilised ligand | 1 µM | 97.6% |
| Cc1cnn2ncc(-c3ccnc(N(C)C)n3)c2c1 | binding | 1 µM | 100% |
| O=C(NCC1CCOCC1)c1n[nH]cc1NC(=O)c1c(F)cccc1F | binding, competition with immobilised ligand | 1 µM | 82% |
| COc1cnc(Nc2cccc(S(N)(=O)=O)c2)nc1N1CCN(c2ccccc2)C(=O)C1 | binding, competition with immobilised ligand | 1 µM | 100% |
| Cc1nc(Cc2cccc(C(F)(F)F)c2)sc1-c1ccc(C(N)=O)nc1 | cell-free assay, competition with immobilised ligand | 1 µM | 86% |
| F[C@@H]1CCN(c2nccc(-c3cnn4ncccc34)n2)C1 | binding | 1 µM | 100% |
| C[C@@H]1CN(c2cc(-c3nn(C)c4ccc(OC5(C)CC5)cc34)ncn2)C[C@H](C)O1 | cell-free assay, competition with immobilised ligand | 1 µM | 84% |
| O=C(c1ccc(Nc2nccc(-c3cc4ccccc4s3)n2)cc1)N1CCC(N2CCCC2)CC1 | binding, competition with immobilised ligand | 1 µM | 100% |
| N[C@H]1CCN(c2nccc(-c3cnn4ncccc34)n2)C1 | binding | 1 µM | 100% |
| c1cncc(-c2cccc(Nc3nccc(NC4CCCCC4)n3)c2)c1 | binding, competition with immobilised ligand | 10 µM | 76% |
| Cn1nc(C(=O)NCc2ccc(C(=O)O)cc2)cc1-c1ccc2[nH]ccc2c1 | cell-free assay, competition with immobilised ligand | 0.1 µM | 95% |
| C=CC(=O)N1CCC(C(=O)NCC(=O)N2CCN(c3nc(-c4cnc(N)nc4C(F)F)nc(N4CCOCC4)n3)CC2)CC1 | binding, competition with immobilised ligand | 1 µM | 100% |
| CN(c1nccc(-c2cnn3ncccc23)n1)C1CC1 | binding | 1 µM | 100% |
| O=C(NCCCN1CCOCC1)c1ccc(Nc2ncc(Cl)c(-c3ccc(Cl)s3)n2)cc1 | binding, competition with immobilised ligand | 1 µM | 89% |
| CCN1CCN(Cc2ccc(C(=O)Nc3ccc(C)c(Oc4ccc5c(c4)CC(=O)N5)c3)cc2C(F)(F)F)CC1 | binding, competition with immobilised ligand | 1 µM | 100% |
| CC1CCCN1c1nccc(-c2cnn3ncccc23)n1 (stereo not shown) | binding | 1 µM | 100% |
| CS(=O)(=O)c1cc(C2(NC(=O)c3cncc4c3cnn4-c3ccc(F)cc3)CC2)ccn1 | cell-free assay, competition with immobilised ligand | 1 µM | 100% |
| COc1ccnn2ncc(-c3ccnc(N(C)C)n3)c12 | binding | 1 µM | 41% |
| CN(C)CC#Cc1ccc(OCCCc2sc(N3CCc4cccc(C(=O)Nc5nc6ccccc6s5)c4C3)nc2C(=O)O)c(F)c1 | cell-free assay, competition with immobilised ligand | 1 µM | 100% |
| CN(C)c1nccc(-c2cnc3ncccn23)n1 | binding | 1 µM | 83% |
| O=C(O)c1cc(-c2ccc(C3CCNCC3)cc2)c2ccc(-c3ccc(C(F)(F)F)cc3)cc2c1 | cell-free assay, competition with immobilised ligand | 1 µM | 96% |
